Shown are actives, neighbours in structure and some others; about 2.1% of the full set was active somewhere.
IMP-1 inh – IMP-1 metallo-beta-lactamase inhibitors, primary screen, biochemical, epi-absorbance readout, Pseudomonas aeruginosa enzyme | metallo-beta-lactamase IMP-1 (Pseudomonas aeruginosa) | purified IMP-1, nitrocefin hydrolysis, epi-absorbance fluorescence | inhibition, % at 5.6 µM | hit rate 0.45% among 290,000 | AID 1556, 2009;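 active means inhibition above the mean plus 3 SD of all compounds in the same screening run, cut at about 4.5% in these data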
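Material – recombinant IMP-1 enzyme, purified · Amount – IMP-1 0.2 nM before substrate addition · Medium – HEPES buffer pH 7.1 with ZnSO4 and Brij 35 · Timing – 25 °C, 15 min preincubation, 25 min reaction · Measured by – plate fluorescence quenching by hydrolysis product, ex 480/em 530 nm · Read-out – percent enzyme inhibition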
bovine MsrA act – bovine MsrA enzyme activators, primary screen, biochemical, absorbance, HTS | purified bovine MsrA, absorbance read-out | activation, % at 10.6 µM | hit rate 0.3% among 360,000 | AID 602163, 2012; in the data active means activation above about 7.5%
PKA-R1A activ – activators of PKA-R1A holoenzyme, primary screen, biochemical, fluorescence polarization, Cy5-IP20, bovine R1A, mouse PKAc; cAMP-dependent protein kinase type I-alpha regulatory subunit (Bos taurus) + …; PKA-R1A dissociation; scaled: DMSO 0%, 113 µM cGMP 100%; activation, % at 11.4 µM; hit rate 0.083% among 340,000; AID 504707, 2011;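 active means percent activation above the mean of all tested compounds plus 3 SD, cut at about 19% in these data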;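 further: higher means more PKAc released from R1A so a rise in polarization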
PKA-R2B act – activators of PKA-R2B holoenzyme, primary screen, biochemical, fluorescence polarization, Cy5-IP20, human; PKA-R2B holoenzyme dissociation; R2B truncated from residue 108, S112A mutant; 0% DMSO only, 100% 113 µM cGMP; activation, % at 11.4 µM; cAMP-dependent protein kinase catalytic subunit beta (Homo sapiens) + cAMP-dependent …; hit rate 0.079% among 340,000;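 active means activation above a cutoff set at the mean over all compounds plus 3 SD, cut at about 18% in these data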;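 further: higher means more holoenzyme dissociation and a rise in polarization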
VIM-2 inhibitor – VIM-2 metallo-beta-lactamase inhibitors, primary screen, biochemical, epi-absorbance readout, Pseudomonas aeruginosa enzyme; purified VIM-2, nitrocefin hydrolysis, epi-absorbance fluorescence; inhibition, % at 5.6 µM; hit rate 0.89% among 290,000;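 active means inhibition above the mean of all tested compounds plus 3 SD, cutoff set per screening run, cut at about 7.5% in these data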;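 further: red hydrolysis product quenches plate fluorescence so inhibitors raise well fluorescence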
MsrA inh – bovine MsrA enzyme inhibitors, primary screen, biochemical, absorbance, HTS. hit rate 0.75% among 360,000. purified bovine MsrA, absorbance read-out. Methionine sulfoxide reductase A (Bos taurus). inhibition, % at 15.5 µM; in the data active means inhibition above about 4.5%
R1A FP artifact – FP signal interference without PKA proteins, confirmation, artefact control for PKA-R1A activator project, biochemical, fluorescence polarization, triplicate. activation, % at 11.4 µM. shares compounds with PKA-R1A activ. hit rate 7% among 280. AID 504799, 2011. Cy5-IP20 peptide alone, fluorescence polarization artifact counterscreen;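 active means mean activation over triplicate runs exceeds the adjusted cutoff derived for the parent primary screen, cut at about 19% in these data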;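 further: no PKA protein present so any polarization rise reflects compound interference; higher means stronger polarization artifact and likely false positive in parent screen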
PKA-R1A act conf – activators of PKA-R1A holoenzyme, confirmation, biochemical, fluorescence polarization, Cy5-IP20, triplicate; activation, % at 11.4 µM; shares compounds with PKA-R1A activ; PKA-R1A holoenzyme dissociation; hit rate 9% among 280;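 active means mean activation over replicate wells exceeds the adjusted hit threshold taken from the earlier primary screen, cut at about 20% in these data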
Target sequence (P00514 whole entry, looked up): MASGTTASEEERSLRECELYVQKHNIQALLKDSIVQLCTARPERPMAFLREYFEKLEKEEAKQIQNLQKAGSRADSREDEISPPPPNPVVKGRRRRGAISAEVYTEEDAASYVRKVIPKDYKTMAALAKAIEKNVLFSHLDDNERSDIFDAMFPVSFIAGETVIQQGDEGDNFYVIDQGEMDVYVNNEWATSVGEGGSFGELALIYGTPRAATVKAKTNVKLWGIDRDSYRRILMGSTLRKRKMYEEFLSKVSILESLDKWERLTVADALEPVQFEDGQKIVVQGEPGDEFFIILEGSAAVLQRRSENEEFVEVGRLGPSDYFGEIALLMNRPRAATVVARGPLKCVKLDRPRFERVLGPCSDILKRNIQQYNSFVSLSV
Numbers stand for hits; . = inactive; / = no result given.

SMILES	IMP-1 inh	bovine MsrA act	PKA-R1A activ	PKA-R2B act	VIM-2 inhibitor	MsrA inh	R1A FP artifact	PKA-R1A act conf
Cc1c(CN2CCN(c3ncc(Cc4ccccc4)cn3)CC2)c(=O)n(-c2ccccc2)n1C	/	/	/	/	/	.	/	/
COc1ccc([C@@H]2[C@@H]3C(=O)N(C(C)(C)C)C(=O)[C@@H]3[C@]3(CC(C)C)C(=O)N(c4cccc(F)c4)C(=O)N23)cc1	/	.	19	.	/	.	.	.
O=C(CCCN1C(=O)/C(=C\c2cccs2)SC1=S)Nc1ccc(C(=O)O)cc1	.	.	.	.	.	.	/	/
COc1ccc(S(=O)(=O)N2CCN(C(=O)COc3ccccc3)CC2)cc1	.	.	.	.	.	.	/	/
Cc1ccc(NC(=O)c2cncc(Br)c2)c([N+](=O)[O-])c1	.	.	23	.	.	.	.	.
Cc1sc(NC(=O)C2CCCCC2C(=O)O)c(C(N)=O)c1-c1ccccc1 (stereo unspecified)	.	.	19	.	.	.	.	.
CCOc1ccc(-c2nnn(CCC(=O)O)n2)cc1OC	.	.	19	.	.	.	.	.
COc1ccc(OC)c(N(CCN2C(=O)c3ccccc3C2=O)C(=O)CCl)c1	/	.	.	.	/	.	/	/
NC(=O)CSc1nc2ccccc2n1Cc1ccccc1	.	.	21	.	.	.	.	.
CC(CCC(=O)O)C1CC[C@@]2(C)C3C(=O)CC4C(C)(C)C(O)CC[C@]4(C)C3C(=O)C[C@]12C (stereo partly specified)	.	.	20	.	.	.	.	.
CCc1ccc(-c2nc(SCC(=O)NC3CC3)n[nH]2)cc1	/	.	.	.	/	.	/	/
Cc1cc(C)c(S(=O)(=O)Cc2ccccc2)c(=O)[nH]1	.	.	21	.	.	.	.	.
COc1ccc(CCNC(=O)Cn2cnc3sc(C)c(-c4ccc(F)cc4)c3c2=O)cc1OC	.	.	19	.	.	.	.	.
CC(C)N(CC(=O)Nc1ccc(Cl)cc1C(F)(F)F)C(=O)CCl	.	.	19	.	.	.	.	.
O=C(CSc1nn(-c2ccccc2)c(=S)s1)Nn1cnnc1	.	.	.	.	.	.	/	/
O=C(NN=Cc1ccc2c(c1)OCO2)c1ccccc1	/	.	.	.	/	.	/	/
C/C(CC(=O)Nc1ccccn1)=N\NC(=O)c1cnccn1	.	.	19	.	.	.	.	.
C#CCOCCOCCOCCNc1nc(N2CCN(C(=O)[C@H]([C@@H](C)CC)n3cc([C@@H](N)CC(C)C)nn3)CC2)nc(N2CCN(C(=O)[C@H](CCCCN)n3cc([C@@H](N)CO)nn3)CC2)n1	.	.	20	.	.	/	.	.
O=C(Cn1nnc2c(cnn2-c2ccccc2)c1=O)N1CCN(c2ccccc2F)CC1	.	.	19	.	.	.	.	.
CCCn1c(N)c(N(CCOC)C(=O)c2ccc(Cl)c([N+](=O)[O-])c2)c(=O)[nH]c1=O	.	.	.	.	.	.	/	/
CC(OC(=O)c1ccccc1O)C(=O)Nc1ccc(Cl)cn1 (stereo unspecified)	.	.	19	.	.	.	.	.
CC(NC(=O)CSc1nc2c(c(C(F)(F)F)n1)CCc1ccccc1-2)c1ccccc1 (stereo unspecified)	.	.	19	.	.	.	.	.
O=C(COc1ccccc1Cl)NCCc1ccc2c(c1)OCCO2	.	.	21	.	.	.	.	.
Cc1nc2cc(-c3ccc(Cl)cc3)nn2c(C)c1CCC(=O)NCc1ccco1	.	.	25	.	.	.	.	.
CCCN1CCN(C(=O)Cn2nc(C)n3c(cc4c(OC)cccc43)c2=O)CC1	/	.	.	.	/	.	/	/
SMILES	IMP-1 inh	bovine MsrA act	PKA-R1A activ	PKA-R2B act	VIM-2 inhibitor	MsrA inh	R1A FP artifact	PKA-R1A act conf
COC(=O)[C@H](Cc1ccccc1)N1C/C=C\COc2c(Cl)cc(Cl)cc2S1(=O)=O	/	.	.	.	/	.	/	/
O=C(O)c1ccc([N+](=O)[O-])c2c1C(=O)c1ccccc1C2=O	/	.	.	.	/	.	/	/
CN1CCN(c2nc(-c3ccccc3)c3cc(Cl)ccc3n2)CC1	.	.	.	.	.	.	/	/
CCCCN1CC(COCc2ccccc2)Oc2cccc(Sc3ccc(OC)c(OC)c3)c2S1(=O)=O (stereo unspecified)	/	/	/	/	/	.	/	/
O=C(O)c1ccc(-n2cccn2)c([N+](=O)[O-])c1	.	.	20	.	.	.	.	.
COc1cccc(C2C(C(N)=O)=C(C)Nc3nc(-c4ccccc4Cl)nn32)c1 (stereo unspecified)	.	.	19	.	.	.	.	.
CCC1=NN(C(=O)Cc2ccc(OC)cc2)C(O)(C(F)(F)F)C1 (stereo unspecified)	.	.	19	.	.	.	.	.
COc1ccc(-c2noc(CCC(=O)NCCc3ccccc3)n2)cc1OC	.	.	19	.	.	.	.	.
Cc1nc(N)ncc1CCC1OCCO1	/	.	.	.	/	.	/	/
O=C(NC1CCCCC1)NS(=O)(=O)c1ccc2c(c1)CCC2	/	.	.	.	/	.	/	/
COc1ccc(NCc2ccsc2)cc1	.	.	.	.	.	.	/	/
CN(C)CCCNC(=O)C(=O)Nc1cc2c3c(c1)CCC(=O)N3CCC2	.	.	.	.	.	.	/	/
CCOC(=O)C1=CN(Cc2cccc(F)c2)S(=O)(=O)N(C)C1c1ccc(F)c(Cl)c1 (stereo unspecified)	/	.	.	.	/	.	/	/
CC(OC(=O)CCOc1ccccc1)C(=O)Nc1ccc(Cl)cn1 (stereo unspecified)	.	.	22	.	.	.	.	.
O=C(CCN1C(=O)/C(=C/c2ccccc2)SC1=S)NC1CCS(=O)(=O)C1 (stereo unspecified)	.	.	.	.	.	.	/	/

Compound activity from PubChem BioAssay.
